{
  "source": "ChEMBL document CHEMBL4270633",
  "about": "“Discovery of novel vinyl sulfone derivatives as anti-tumor agents with microtubule polymerization inhibitory and vascular disrupting activities” (Eur J Med Chem, 2018)",
  "key": {"K562 [1]": {"test_system": "K562", "assay": "Antiproliferative activity against human K562 cells at 1 uM after 72 hrs by MTT assay", "format": "functional, cell-based"}, "K562 [2]": {"test_system": "K562", "assay": "Antiproliferative activity against human K562 cells after 72 hrs by MTT assay", "format": "functional, cell-based", "conditions": "K562, 72 h", "in_short": "(§1)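 Cells seeded and held 24 h at 37 °C, 5% CO2, then exposed to a concentration series in medium with 0.1% DMSO for 72 h. MTT (5 mg/mL in PBS) added for 4 h and OD read at 490 nm. IC50 taken from dose-response curves; mean ± SD of at least three independent experiments.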"}, "HepG2": {"test_system": "HepG2", "assay": "Antiproliferative activity against human HepG2 cells after 72 hrs by MTT assay", "format": "functional, cell-based", "conditions": "HepG2, 72 h", "in_short": "as §1"}, "A549": {"test_system": "A549", "assay": "Antiproliferative activity against human A549 cells after 72 hrs by MTT assay", "format": "functional, cell-based", "conditions": "A549, 72 h", "in_short": "as §1"}, "[3]": {"assay": "Inhibition of porcine brain tubulin polymerization after 30 mins by spectrophotometric method", "parameters": "species or system Sus scrofa", "in_short": "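Purified tubulin (2 mg/mL) in PEM buffer (80 mM PIPES pH 6.9, 0.5 mM EGTA, 2 mM MgCl2, 15% glycerol), preincubated on ice with compound or DMSO vehicle, then GTP added. Absorbance at 340 nm followed at 37 °C for 30 min. IC50 derived from area under the polymerization curve.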"}, "K562 [4]": {"test_system": "K562", "assay": "Disruption of microtubule network in human K562 cells at 0.005 to 0.02 uM after 24 hrs by DAPI staining based immunofluorescent microscopic method", "format": "cell-based", "in_short": "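K562 cells exposed for 24 h to 0.1% DMSO vehicle or to 0.05, 0.10, 0.20 µM or 0.005, 0.010, 0.020 µM. Fixed in 4% paraformaldehyde, blocked with goat serum 20 min at room temperature, then anti-α-tubulin antibody 2 h at 37 °C. Fluorescent antibody staining, DAPI nuclear counterstain, fluorescence microscopy.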"}, "K562 [5]": {"test_system": "K562", "assay": "Cell cycle arrest in human K562 cells assessed as accumulation at G1 phase at 0.005 uM after 48 hrs by propidium iodide staining based flow cytometry (reference value: 41.08%)", "format": "functional"}, "K562 [6]": {"test_system": "K562", "assay": "Cell cycle arrest in human K562 cells assessed as accumulation at S phase at 0.005 uM after 48 hrs by propidium iodide staining based flow cytometry (reference value: 49.41%)", "format": "functional"}, "K562 [7]": {"test_system": "K562", "assay": "Cell cycle arrest in human K562 cells assessed as accumulation at G2 phase at 0.005 uM after 48 hrs by propidium iodide staining based flow cytometry (reference value: 9.51%)", "format": "functional"}, "K562 [8]": {"test_system": "K562", "assay": "Cell cycle arrest in human K562 cells assessed as accumulation at G1 phase at 0.01 uM after 48 hrs by propidium iodide staining based flow cytometry (reference value: 41.08%)", "format": "functional"}, "K562 [9]": {"test_system": "K562", "assay": "Cell cycle arrest in human K562 cells assessed as accumulation at S phase at 0.01 uM after 48 hrs by propidium iodide staining based flow cytometry (reference value: 49.41%)", "format": "functional"}, "K562 [10]": {"test_system": "K562", "assay": "Cell cycle arrest in human K562 cells assessed as accumulation at G2 phase at 0.01 uM after 48 hrs by propidium iodide staining based flow cytometry (reference value: 9.51%)", "format": "functional"}, "K562 [11]": {"test_system": "K562", "assay": "Cell cycle arrest in human K562 cells assessed as accumulation at G1 phase at 0.02 uM after 48 hrs by propidium iodide staining based flow cytometry (reference value: 41.08%)", "format": "functional"}, "K562 [12]": {"test_system": "K562", "assay": "Cell cycle arrest in human K562 cells assessed as accumulation at S phase at 0.02 uM after 48 hrs by propidium iodide staining based flow cytometry (reference value: 49.41%)", "format": "functional"}, "K562 [13]": {"test_system": "K562", "assay": "Cell cycle arrest in human K562 cells assessed as accumulation at G2 phase at 0.02 uM after 48 hrs by propidium iodide staining based flow cytometry (reference value: 9.51%)", "format": "functional"}, "K562 [14]": {"test_system": "K562", "assay": "Induction of apoptosis in human K562 cells at 0.005 uM after 48 hrs by Annexin V-FITC/propidium iodide staining based flow cytometry (reference value: 1.46%)", "format": "functional", "in_short": "(§2)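 K562 cells treated 48 h at 0, 0.05, 0.1, 0.2 µM or 0, 0.005, 0.010, 0.020 µM. Washed in PBS, resuspended in Annexin V binding buffer and stained 15 min in the dark. Early plus late apoptotic fractions quantified by flow-cytometric quadrant analysis.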"}, "K562 [15]": {"test_system": "K562", "assay": "Induction of apoptosis in human K562 cells at 0.02 uM after 48 hrs by Annexin V-FITC/propidium iodide staining based flow cytometry (reference value: 1.46%)", "format": "functional", "in_short": "as §2"}, "K562 [16]": {"test_system": "K562", "assay": "Induction of apoptosis in human K562 cells after 48 hrs by Annexin V-FITC/propidium iodide staining based flow cytometry", "format": "functional, cell-based", "in_short": "as §2"}, "HUVEC": {"test_system": "HUVEC", "assay": "Antivascular activity against HUVEC assessed as reduction in wound closure after 24 hrs by phase contrast microscopic method", "format": "functional, cell-based", "conditions": "Homo sapiens", "in_short": "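Scratch wounds made with a sterile 200 µL pipette tip, then treated at 0.05, 0.10, 0.20 µM or 0.005, 0.010, 0.020 µM. Phase-contrast images taken at 0 h and 24 h after treatment.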"}, "H22 [17]": {"test_system": "H22", "assay": "Antitumor activity against mouse H22 cells implanted in ICR mouse assessed as tumor growth inhibition at 15 mg/kg, iv administered once daily for 21 consecutive days relative to control", "format": "functional", "conditions": "read-out: TGI", "in_short": "(§3)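 Male ICR mice, five weeks old, inoculated s.c. in the right flank with 1 × 10^6 H22 cells. After one day, randomized into groups of six. Given i.v. 15 or 30 mg/kg daily for 21 days in 10% DMF/2% Tween 80/88% saline, or 8 mg/kg every 2 days; vehicle control given i.v. Tumors excised and weighed; inhibition (%) = (1 − treated/control mean tumor weight) × 100.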"}, "H22 [18]": {"test_system": "H22", "assay": "Antitumor activity against mouse H22 cells implanted in ICR mouse assessed as tumor growth inhibition at 30 mg/kg, iv administered once daily for 21 consecutive days relative to control", "format": "functional", "conditions": "read-out: TGI", "in_short": "as §3"}, "K562 [19]": {"test_system": "K562", "assay": "Induction of apoptosis in human K562 cells at 0.01 uM after 48 hrs by Annexin V-FITC/propidium iodide staining based flow cytometry (reference value: 1.46%)"}},
  "note": "Calls of active or inactive are those of the source. The rule behind the calls is not given here.",
  "data": [
    {"smiles": "COc1ccc(/C=C\\c2cc(OC)c(OC)c(OC)c2)cc1O", "note": "[COMBRETASTATIN A4]", "values": [
      {"measurement": "Activity", "setting": "K562 [1]", "value": "Active"},
      {"measurement": "IC50", "setting": "K562 [2]", "value": 0.021, "unit": "µM"},
      {"measurement": "IC50", "setting": "HepG2", "value": 0.012, "unit": "µM"},
      {"measurement": "IC50", "setting": "A549", "value": 0.037, "unit": "µM"},
      {"measurement": "IC50", "setting": "[3]", "value": 2.17, "unit": "µM"},
      {"measurement": "Activity", "setting": "K562 [4]", "value": "Active"},
      {"measurement": "Activity", "setting": "K562 [5]", "value": 46.14, "unit": "%"},
      {"measurement": "Activity", "setting": "K562 [6]", "value": 40.02, "unit": "%"},
      {"measurement": "Activity", "setting": "K562 [7]", "value": 13.84, "unit": "%"},
      {"measurement": "Activity", "setting": "K562 [8]", "value": 61.16, "unit": "%"},
      {"measurement": "Activity", "setting": "K562 [9]", "value": 16.25, "unit": "%"},
      {"measurement": "Activity", "setting": "K562 [10]", "value": 22.59, "unit": "%"},
      {"measurement": "Activity", "setting": "K562 [11]", "value": 56.51, "unit": "%"},
      {"measurement": "Activity", "setting": "K562 [12]", "value": 18.54, "unit": "%"},
      {"measurement": "Activity", "setting": "K562 [13]", "value": 24.95, "unit": "%"},
      {"measurement": "Activity", "setting": "K562 [14]", "value": 25.28, "unit": "%"},
      {"measurement": "Activity", "setting": "K562 [15]", "value": 63.05, "unit": "%"},
      {"measurement": "Activity", "setting": "K562 [16]", "value": "Dose-dependent effect"},
      {"measurement": "Activity", "setting": "HUVEC", "value": "Dose-dependent effect"},
      {"measurement": "inhibition in vivo at 15 mg/kg", "setting": "H22 [17]", "value": 45, "unit": "%"},
      {"measurement": "inhibition in vivo at 30 mg/kg", "setting": "H22 [18]", "value": 56.7, "unit": "%"},
      {"measurement": "Activity", "setting": "K562 [19]", "value": 53.05, "unit": "%"}
    ]}
  ]
}
